This note sets out measurements from BindingDB's records for doi:10.1021/jm00096a020 (University of California, 1992).

For test [1], the target named is T1, Human immunodeficiency virus type 1 protease (Human immunodeficiency virus 1, UniProt Q72874). Put plainly: Inhibition of HIV-1 protease in 10% fetal calf serum(FCS). In a few lines: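 COS A6 cells, which constitutively release viral capsids, were exposed to inhibitor in Dulbecco's PBS for 15 min. An equal volume of medium with 10% FCS plus inhibitor was then added and incubation continued for 3.75 h. Capsids were isolated from the supernatant, and polyprotein processing was scored as p24 by ELISA.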

Test [2] has as its target T2, Pol polyprotein (Human immunodeficiency virus 2, UniProt P88142). Nature of the test: ChEBML_159124. From the text:
(§1) Inhibition of HIV-2 protease in 5%DMSO

Test [3] has as its target T1, Human immunodeficiency virus type 1 protease. Nature of the test: (§2) Inhibitory concentration against HIV-1 protease in the absence of DMSO. The method in brief: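 The water-soluble dipotassium salt was tested against aspartyl proteases with no DMSO present, and IC50 values were determined.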
Test [4] concerns HIV-2 protease. Nature of the test: ChEBML_158058. The text has this:
In vitro Inhibitory activity against HIV-2 protease in the presence of 5%DMSO

The target of test [5] is T1, Human immunodeficiency virus type 1 protease. Nature of the test: Inhibition of HIV-1 protease in 5%DMSO. In a few lines: (§3)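 Purified recombinant HIV PR activity was followed by cleavage of a decapeptide substrate. Incubation was 30–45 min at 37 °C, and hydrolysis products were quantified by HPLC.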
Test [6] shares this target. Put plainly: Binding affinity against HIV-1 protease. The method in brief:
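Purified recombinant HIV-1 protease (6 × 10^-4 mg/mL) preincubated 1 min with inhibitor in 50 mM sodium acetate pH 5.5, 1 mM DTT, 1 mM EDTA, 1 M NaCl. Decapeptide substrate then added, 30–45 min at 37 °C. Activity read by HPLC quantitation of hydrolysis products. Inhibition plotted as a Dixon plot at several substrate concentrations.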

The target in test [7] is HIV-2 protease (Human immunodeficiency virus 2). Put plainly: Inhibitory concentration against HIV-2 protease in the absence of DMSO.
Test [8] shares this target. Nature of the test: In vitro Inhibitory activity against HIV-2 protease in the presence of 5%DMSO.
The target of test [9] is T1, Human immunodeficiency virus type 1 protease. Put plainly: ChEBML_79800.
Text: as §2

The subject of test [10] is HIV-2 protease. Put plainly: Inhibitory concentration against HIV-2 protease. In a few lines:
as §3

A further test relates to HIV-1 protease. Put plainly: Inhibitory concentration against HIV-1 protease. In a few lines: as §3
Test [11] concerns the target T2, Pol polyprotein. The test is described as §1. The method in brief:
as §3

Where “and” joins values, the source holds several entries; their conditions need not be identical. Equal values may be shown once.

T2 sequence (P88142 whole entry): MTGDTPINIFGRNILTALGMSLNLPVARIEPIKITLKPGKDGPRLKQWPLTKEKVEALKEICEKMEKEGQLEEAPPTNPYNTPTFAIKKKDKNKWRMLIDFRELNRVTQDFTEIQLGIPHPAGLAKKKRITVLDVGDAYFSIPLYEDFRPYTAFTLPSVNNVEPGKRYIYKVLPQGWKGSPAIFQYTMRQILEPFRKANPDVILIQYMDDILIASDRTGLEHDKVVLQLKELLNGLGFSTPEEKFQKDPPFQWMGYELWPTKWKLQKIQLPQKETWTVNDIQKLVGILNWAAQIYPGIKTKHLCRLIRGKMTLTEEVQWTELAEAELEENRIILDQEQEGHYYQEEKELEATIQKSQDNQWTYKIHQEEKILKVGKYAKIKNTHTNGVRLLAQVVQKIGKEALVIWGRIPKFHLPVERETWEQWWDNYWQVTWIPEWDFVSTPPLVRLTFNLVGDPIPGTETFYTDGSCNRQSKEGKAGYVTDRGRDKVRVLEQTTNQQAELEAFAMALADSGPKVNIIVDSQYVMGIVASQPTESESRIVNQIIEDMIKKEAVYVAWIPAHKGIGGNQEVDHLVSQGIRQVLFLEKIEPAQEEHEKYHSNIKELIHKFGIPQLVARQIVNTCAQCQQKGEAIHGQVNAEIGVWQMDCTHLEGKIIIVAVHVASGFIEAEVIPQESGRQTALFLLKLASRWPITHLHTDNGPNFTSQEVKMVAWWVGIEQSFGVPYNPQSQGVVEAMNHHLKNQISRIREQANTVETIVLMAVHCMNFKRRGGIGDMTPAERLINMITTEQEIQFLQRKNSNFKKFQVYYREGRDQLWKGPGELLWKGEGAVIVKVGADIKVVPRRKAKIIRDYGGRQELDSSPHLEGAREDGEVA

As usually defined, the IC50 is the concentration that inhibits the measured activity by half. As a reminder, the Ki is a measure of affinity in units of concentration, obtained from inhibition or displacement. A high value points to lower affinity. On to `CC1=C(CCC(=O)O)/C2=C/c3c(CCC(=O)O)c(C)c4[n]3[Cu][n]3/c(c(C)c(C(COC(=O)C5=CC5)OC(=O)C5=CC5)/c3=C/C3=NC(=C\4)/C(C(COC(=O)C4=CC4)OC(=O)C4=CC4)=C3C)=C\C1=N2` (stereo not drawn), for which the IC50 in [1] was over 70000 nM; at Pol polyprotein [2], 2200 nM; in test [3], 725 nM; with HIV-2 protease [4] it was 470 nM; in test [5], 975 nM. Moreover, the inhibitory constant (Ki) in test [6] was determined as 140 nM.

Consider `CC1=C(CCC(=O)O)/C2=C/c3c(CCC(=O)O)c(C)c4[n]3[Mn][n]3/c(c(C)c(C(COC(=O)C5=CC5)OC(=O)C5=CC5)/c3=C/C3=NC(=C\4)/C(C(COC(=O)C4=CC4)OC(=O)C4C=C4)=C3C)=C\C1=N2` (stereo not drawn), for which the 50% inhibitory concentration (IC50) in test [1] was determined as 65000 nM; in test [3], 100 nM; in test [5] it was 400 nM; in [7], 700 nM; in [8], 1200 nM. The Ki in test [6] worked out at 85 nM.

Regarding `CC1=C(CCC(=O)O)/C2=C/c3c(CCC(=O)O)c(C)c4[n]3[Co][n]3/c(c(C)c(C(COC(=O)C5=CC5)OC(=O)C5=CC5)/c3=C/C3=NC(=C\4)/C(C(COC(=O)C4=CC4)OC(=O)C4=CC4)=C3C)=C\C1=N2` (stereo not drawn), the half-inhibitory concentration (IC50) in test [9] came out at 2250 nM; in [1] it was 25000 nM; at Pol polyprotein [2], 1500 nM.

On to `CC1=C(CCC(=O)O)c2cc3nc(cc4[nH]c(cc5[nH]c(cc1n2)c(C)c5C(COC(=O)C1=CC1)OC(=O)C1=CC1)c(C)c4C(COC(=O)C1=CC1)OC(=O)C1=CC1)C(C)=C3CCC(=O)O` (stereo not drawn), for which the 50% inhibitory concentration (IC50) in test [1] was 25000 nM and > 150000 nM; against Pol polyprotein [2], 700 nM; in the test on HIV-2 protease [10], 230 nM; with HIV-1 protease it was 50 nM; in [5] it was 185 nM; on Pol polyprotein [11] it was 700 nM.

Consider `CC1=C(CCC(=O)O)c2cc3nc(cc4[nH]c(cc5[nH]c(cc1n2)c(C)c5C(COC(=O)C1=CCC1)OC(=O)C1=CCC1)c(C)c4C(COC(=O)C1=CCC1)OC(=O)C1=CCC1)C(C)=C3CCC(=O)O` (stereo not drawn), for which the IC50 in test [1] came out at 10000 nM; in the test on HIV-2 protease [4], 550 nM.
